# Measured values reported in ChEMBL document CHEMBL5705902, “Role of G Protein-Coupled Receptor Kinases 2 and 3 in μ-Opioid Receptor Desensitization and Internalization” (Mol Pharmacol, 2015).
# The source made the active and inactive calls. No cut-off for these calls is given here.
# Legend:
# [1] = biological target: Ribosomal protein S6 kinase beta-1 (Homo sapiens) (UniProt P23443); experiment: Inhibition of human S6K1 assessed as remaining activity at 1 uM in presence of 32ATP relative to control
# How it was run: (§1)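 Express panel of 52 purified human kinases run in vitro. Kinase activity was measured directly by a radioactive filter-binding assay with ³²ATP, at ATP levels at or below each kinase's calculated Km for ATP. The compound was tested at 1 μM. Each assay was run in duplicate, and activity is given as the mean percentage (with S.D.) of activity without inhibitor.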
# [2] = biological target: Mu-type opioid receptor (Rattus norvegicus) (UniProt P33535); experiment: Inhibition of HA-tagged rat MOPr in HEK293 cells assessed as prevention in DAMGO induced MOPr phosphorylation at Thr370 level at 30 uM preincubated for 30 mins by western blot analysis; assay type: functional, cell-based
# [3] = biological target: Receptor-interacting serine/threonine-protein kinase 2 (Homo sapiens) (UniProt O43353); experiment: Inhibition of human RIPK2 assessed as remaining activity at 1 uM in presence of 32ATP relative to control; how it was run: as §1
# [4] = biological target: Ribosomal protein S6 kinase alpha-5 (Homo sapiens) (UniProt O75582); experiment: Inhibition of human MSK1 assessed as remaining activity at 1 uM in presence of 32ATP relative to control; how it was run: as §1
# [5] = biological target: Mitogen-activated protein kinase kinase kinase 11 (Homo sapiens) (UniProt Q16584); experiment: Inhibition of human MLK3 assessed as remaining activity at 1 uM in presence of 32ATP relative to control; how it was run: as §1
# [6] = biological target: Mu-type opioid receptor (Rattus norvegicus) (UniProt P33535); experiment: Inhibition of HA-tagged rat MOPr in HEK293 cells assessed as reduction in DAMGO induced MOPr internalization level at 30 uM preincubated for 30 mins by confocal microscopy analysis; assay type: functional, cell-based
# How it was run: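 HA-MOPr HEK 293 cells were prelabeled with anti-HA at 4°C for 1 h, then given inhibitor (30 μM) 30 min at 37°C and DAMGO 10 μM. Cells were stained with a fluorescein secondary and Hoechst and imaged by confocal microscopy (63× oil); repeated 3 times.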
# [7] = biological target: Serine/threonine-protein kinase Sgk1 (Homo sapiens) (UniProt O00141); experiment: Inhibition of human SGK1 at 1 uM in presence of 32ATP relative to control; how it was run: as §1
# [8] = biological target: Mitogen-activated protein kinase kinase kinase 7 (Homo sapiens) (UniProt O43318); experiment: Inhibition of human TAK1 assessed as remaining activity at 1 uM in presence of 32ATP relative to control; how it was run: as §1
# [9] = biological target: Protein kinase C alpha type (Homo sapiens) (UniProt P17252); experiment: Inhibition of human PKCalpha assessed as remaining activity at 1 uM in presence of 32ATP relative to control; how it was run: as §1
# [10] = biological target: Mitogen-activated protein kinase 14 (Homo sapiens) (UniProt Q16539); experiment: Inhibition of human p38a MAPK assessed as remaining activity at 1 uM in presence of 32ATP relative to control; how it was run: as §1
# [11] = biological target: Mu-type opioid receptor (Mus musculus) (UniProt P42866); experiment: Inhibition of MOPr desensitization in C57BL/6J mouse LC neuron cells assessed as reduction in the Met-Enk induced desensitization at 3 uM incubated for 15 mins before
# [12] = biological target: Mu-type opioid receptor (Rattus norvegicus) (UniProt P33535); experiment: Inhibition of MOPr desensitization in wistar rat LC neuron cells assessed as reduction in the Met-Enk induced desensitization incubated for 15 mins before; assay type: functional, cell-based; details: dose 3-30 µM
# How it was run: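 Whole-cell patch clamp of GIRK currents in locus coeruleus slices from male Wistar rats (5–8 weeks). Inhibitor was given at least 15 min before and during the agonist, all drugs by superfusion. Percent desensitization was taken over 10 min of opioid agonist application. Met-Enk n = 5, endomorphin-2 n = 6; ANOVA.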
# [13] = biological target: Tyrosine-protein kinase JAK2 (Homo sapiens) (UniProt O60674); experiment: Inhibition of human JAK2 assessed as remaining activity at 1 uM in presence of 32ATP relative to control; how it was run: as §1
# [14] = biological target: Mu-type opioid receptor (Rattus norvegicus) (UniProt P33535); experiment: Inhibition of MOPr desensitization in wistar rat LC neuron cells assessed as reduction in the Met-Enk induced desensitization at 30 uM incubated for 15 mins before in the presence of PD98059; assay type: functional, cell-based
# [15] = biological target: Mu-type opioid receptor (Homo sapiens) (UniProt P35372); experiment: Inhibition of HA-tagged MOPr (unknown origin) stably expressed in human U2OS cells assessed as reduction in DAMGO induced large recruitment of arrestin-3 translocation at 30 uM preincubated for 30 mins by DiscoveRx PathHunter assay; assay type: functional, cell-based
# How it was run: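 PathHunter U2OS cells stably express tagged human MOPr and tagged arrestin-3. Recruitment reconstitutes β-galactosidase, read by luminescence. DAMGO 10 μM was applied for 90 min, with inhibitor (30 μM) added 30 min before; n = 3.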
# [16] = biological target: Mu-type opioid receptor (Rattus norvegicus) (UniProt P33535); experiment: Inhibition of MOPr desensitization in wistar rat LC neuron cells assessed as reduction in the DAMGO induced desensitization at 30 uM incubated for 15 mins before in the presence of GF109203X; assay type: functional, cell-based
# [17] = biological target: Homeodomain-interacting protein kinase 2 (Homo sapiens) (UniProt Q9H2X6); experiment: Inhibition of human HIPK2 assessed as remaining activity at 1 uM in presence of 32ATP relative to control; how it was run: as §1
# [18] = biological target: Mu-type opioid receptor (Rattus norvegicus) (UniProt P33535); experiment: Inhibition of MOPr desensitization in wistar rat LC neuron cells assessed as Met-Enk response at 3 uM incubated for 15 mins relative to control
# Homo sapiens = species on record: Homo sapiens; experiment: Inhibition of human VEGFR assessed as remaining activity at 1 uM in presence of 32ATP relative to control; how it was run: as §1
# [19] = biological target: Serine/threonine-protein kinase Chk2 (Homo sapiens) (UniProt O96017); experiment: Inhibition of human CHK2 assessed as remaining activity at 1 uM in presence of 32ATP relative to control
# How it was run: (§2)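 Express screen of 52 purified human kinases run as a radioactive filter-binding assay with 32ATP, at 1 μM inhibitor. ATP was at or below each kinase's calculated Km. Activity is given as percent of the activity without inhibitor. Run in duplicate; mean with S.D.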
# [20] = biological target: Protein kinase C (PKC) (Homo sapiens) (UniProt O94806+P41743+P17252+P05129+Q05655+P05771+Q05513+Q02156+P24723+Q15139+Q04759); experiment: Inhibition of PKC (unknown origin) at 1 uM in presence of 32ATP relative to control; assay type: protein assay; how it was run: as §2
# [21] = biological target: Interleukin-1 receptor-associated kinase 4 (Homo sapiens) (UniProt Q9NWZ3); experiment: Inhibition of human IRAK4 assessed as remaining activity at 1 uM in presence of 32ATP relative to control; how it was run: as §1
# [22] = biological target: Mu-type opioid receptor (Rattus norvegicus) (UniProt P33535); experiment: Inhibition of MOPr desensitization in wistar rat LC neuron cells assessed as reduction in the DAMGO induced desensitization at 3 to 100 uM incubated for 15 mins before; assay type: functional, cell-based; details: dose 3-100 µM
# How it was run: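 Rat LC neurons (Wistar, 5–8 weeks) were recorded by whole-cell patch clamp. DAMGO 10 μM was superfused for 12 min to desensitize, then the maximal morphine 30 μM response was measured at plateau. Inhibitor was superfused beforehand; n = 4; ANOVA.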
# [23] = biological target: Mu-type opioid receptor (Rattus norvegicus) (UniProt P33535); experiment: Inhibition of HA-tagged rat MOPr in HEK293 cells assessed as prevention in DAMGO induced MOPr phosphorylation at Thr376 level at 30 uM preincubated for 30 mins by western blot analysis; assay type: functional, cell-based
# Mu-type opioid receptor (Rattus norvegicus), sequence (P33535 whole entry, the tested form may be a part): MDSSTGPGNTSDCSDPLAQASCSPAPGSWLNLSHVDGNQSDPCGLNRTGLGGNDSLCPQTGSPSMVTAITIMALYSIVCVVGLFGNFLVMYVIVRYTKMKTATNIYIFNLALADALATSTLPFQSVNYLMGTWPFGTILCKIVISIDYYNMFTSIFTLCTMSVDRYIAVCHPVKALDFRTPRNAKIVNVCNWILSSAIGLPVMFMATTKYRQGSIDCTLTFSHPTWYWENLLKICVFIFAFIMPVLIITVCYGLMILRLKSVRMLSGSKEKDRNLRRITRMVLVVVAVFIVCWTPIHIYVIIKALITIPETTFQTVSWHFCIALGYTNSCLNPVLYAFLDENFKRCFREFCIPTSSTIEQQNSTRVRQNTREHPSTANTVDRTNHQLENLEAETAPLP
# Ribosomal protein S6 kinase alpha-5 (Homo sapiens), sequence (O75582 whole entry, looked up): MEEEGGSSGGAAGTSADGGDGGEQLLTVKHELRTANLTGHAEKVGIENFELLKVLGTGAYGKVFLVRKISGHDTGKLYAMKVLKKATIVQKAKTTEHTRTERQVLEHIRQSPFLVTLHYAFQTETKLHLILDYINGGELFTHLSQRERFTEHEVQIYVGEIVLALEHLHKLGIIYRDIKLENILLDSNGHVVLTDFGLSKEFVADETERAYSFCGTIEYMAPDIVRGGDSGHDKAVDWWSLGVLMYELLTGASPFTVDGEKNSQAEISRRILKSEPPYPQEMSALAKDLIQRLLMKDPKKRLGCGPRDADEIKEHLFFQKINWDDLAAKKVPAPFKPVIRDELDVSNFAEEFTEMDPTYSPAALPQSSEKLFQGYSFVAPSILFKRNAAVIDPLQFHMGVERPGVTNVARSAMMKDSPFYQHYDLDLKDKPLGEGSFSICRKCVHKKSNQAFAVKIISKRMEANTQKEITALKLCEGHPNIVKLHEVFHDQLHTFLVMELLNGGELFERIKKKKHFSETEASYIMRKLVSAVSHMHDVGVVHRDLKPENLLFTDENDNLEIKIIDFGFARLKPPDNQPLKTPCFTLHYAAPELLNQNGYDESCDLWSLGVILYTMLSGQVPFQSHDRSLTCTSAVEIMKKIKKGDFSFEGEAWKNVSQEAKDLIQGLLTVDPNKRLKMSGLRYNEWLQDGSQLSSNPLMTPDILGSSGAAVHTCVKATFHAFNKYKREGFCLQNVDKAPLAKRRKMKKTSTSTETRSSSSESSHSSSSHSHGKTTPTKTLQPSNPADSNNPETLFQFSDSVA
# Ribosomal protein S6 kinase beta-1 (Homo sapiens), sequence (P23443 whole entry, looked up): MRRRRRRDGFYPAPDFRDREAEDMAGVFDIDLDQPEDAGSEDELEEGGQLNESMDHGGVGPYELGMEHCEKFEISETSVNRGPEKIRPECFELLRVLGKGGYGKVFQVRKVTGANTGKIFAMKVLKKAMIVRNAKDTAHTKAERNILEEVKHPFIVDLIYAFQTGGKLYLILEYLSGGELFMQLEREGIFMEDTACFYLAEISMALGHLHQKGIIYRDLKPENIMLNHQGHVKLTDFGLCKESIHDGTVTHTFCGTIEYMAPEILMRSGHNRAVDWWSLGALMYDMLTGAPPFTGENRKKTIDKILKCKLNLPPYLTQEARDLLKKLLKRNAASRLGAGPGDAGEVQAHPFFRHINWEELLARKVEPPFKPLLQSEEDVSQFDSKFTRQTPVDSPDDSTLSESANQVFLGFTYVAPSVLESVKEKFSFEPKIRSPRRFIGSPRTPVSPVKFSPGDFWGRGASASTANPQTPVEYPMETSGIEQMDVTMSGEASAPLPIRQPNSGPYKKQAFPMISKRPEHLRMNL
# Homeodomain-interacting protein kinase 2 (Homo sapiens), sequence (Q9H2X6 whole entry, looked up): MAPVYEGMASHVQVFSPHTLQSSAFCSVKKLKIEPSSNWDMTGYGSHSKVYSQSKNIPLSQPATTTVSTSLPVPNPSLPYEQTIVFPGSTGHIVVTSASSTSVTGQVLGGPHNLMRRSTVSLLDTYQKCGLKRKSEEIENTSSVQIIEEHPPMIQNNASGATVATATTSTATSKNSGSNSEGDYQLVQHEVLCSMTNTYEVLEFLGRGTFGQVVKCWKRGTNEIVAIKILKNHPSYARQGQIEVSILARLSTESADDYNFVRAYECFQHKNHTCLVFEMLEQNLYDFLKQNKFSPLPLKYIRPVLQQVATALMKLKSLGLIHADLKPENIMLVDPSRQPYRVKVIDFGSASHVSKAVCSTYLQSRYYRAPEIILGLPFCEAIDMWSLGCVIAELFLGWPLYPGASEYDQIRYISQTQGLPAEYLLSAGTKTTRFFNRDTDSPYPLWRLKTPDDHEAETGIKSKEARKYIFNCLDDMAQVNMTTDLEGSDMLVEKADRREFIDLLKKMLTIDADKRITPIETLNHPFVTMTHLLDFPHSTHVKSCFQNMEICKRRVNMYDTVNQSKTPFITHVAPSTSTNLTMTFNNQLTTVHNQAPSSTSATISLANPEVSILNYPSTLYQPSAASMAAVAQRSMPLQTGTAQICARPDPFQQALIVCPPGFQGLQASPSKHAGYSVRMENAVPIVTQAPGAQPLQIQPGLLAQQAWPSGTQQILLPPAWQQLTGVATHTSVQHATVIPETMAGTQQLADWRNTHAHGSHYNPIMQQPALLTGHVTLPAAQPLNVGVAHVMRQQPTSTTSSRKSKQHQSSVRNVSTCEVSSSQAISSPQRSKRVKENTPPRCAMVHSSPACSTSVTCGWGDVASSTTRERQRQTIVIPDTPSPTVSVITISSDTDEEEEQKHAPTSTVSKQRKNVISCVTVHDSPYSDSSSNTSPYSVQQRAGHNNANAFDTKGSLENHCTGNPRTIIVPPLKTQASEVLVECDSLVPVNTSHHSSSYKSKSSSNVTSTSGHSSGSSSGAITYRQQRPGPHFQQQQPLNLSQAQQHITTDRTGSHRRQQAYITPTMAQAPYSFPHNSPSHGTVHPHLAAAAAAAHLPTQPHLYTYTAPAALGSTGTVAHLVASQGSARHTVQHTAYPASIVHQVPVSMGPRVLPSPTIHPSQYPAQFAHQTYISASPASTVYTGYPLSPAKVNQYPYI
# Tyrosine-protein kinase JAK2 (Homo sapiens), sequence (O60674 whole entry): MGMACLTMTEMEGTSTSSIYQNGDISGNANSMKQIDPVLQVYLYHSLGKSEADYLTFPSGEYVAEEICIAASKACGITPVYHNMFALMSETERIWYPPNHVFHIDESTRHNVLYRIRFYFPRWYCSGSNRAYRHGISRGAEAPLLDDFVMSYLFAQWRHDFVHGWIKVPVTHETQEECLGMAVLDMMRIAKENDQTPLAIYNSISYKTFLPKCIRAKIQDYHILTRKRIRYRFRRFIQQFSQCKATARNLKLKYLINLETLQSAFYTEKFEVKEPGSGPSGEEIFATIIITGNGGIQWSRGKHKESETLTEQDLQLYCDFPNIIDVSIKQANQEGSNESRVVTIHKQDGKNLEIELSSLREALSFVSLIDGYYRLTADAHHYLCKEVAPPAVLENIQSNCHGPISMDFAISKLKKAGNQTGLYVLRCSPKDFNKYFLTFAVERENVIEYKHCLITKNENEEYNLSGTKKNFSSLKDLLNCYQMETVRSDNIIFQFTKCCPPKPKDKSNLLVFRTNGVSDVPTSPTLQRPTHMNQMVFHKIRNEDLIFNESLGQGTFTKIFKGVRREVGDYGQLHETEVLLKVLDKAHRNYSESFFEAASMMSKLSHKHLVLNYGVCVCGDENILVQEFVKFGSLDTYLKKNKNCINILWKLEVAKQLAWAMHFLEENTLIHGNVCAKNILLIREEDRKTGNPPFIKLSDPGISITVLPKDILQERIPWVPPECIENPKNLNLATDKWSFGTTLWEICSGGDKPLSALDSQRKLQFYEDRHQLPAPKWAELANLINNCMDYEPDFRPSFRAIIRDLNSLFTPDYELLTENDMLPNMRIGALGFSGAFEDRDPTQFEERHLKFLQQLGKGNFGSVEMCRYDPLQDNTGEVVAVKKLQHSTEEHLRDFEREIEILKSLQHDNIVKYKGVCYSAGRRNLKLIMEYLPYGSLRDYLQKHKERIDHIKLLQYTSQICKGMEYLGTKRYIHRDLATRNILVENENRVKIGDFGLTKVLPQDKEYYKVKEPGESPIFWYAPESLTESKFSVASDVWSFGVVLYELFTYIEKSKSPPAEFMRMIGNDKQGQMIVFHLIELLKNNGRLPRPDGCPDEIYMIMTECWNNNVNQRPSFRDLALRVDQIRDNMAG
# Serine/threonine-protein kinase Chk2 (Homo sapiens), sequence (O96017 whole entry): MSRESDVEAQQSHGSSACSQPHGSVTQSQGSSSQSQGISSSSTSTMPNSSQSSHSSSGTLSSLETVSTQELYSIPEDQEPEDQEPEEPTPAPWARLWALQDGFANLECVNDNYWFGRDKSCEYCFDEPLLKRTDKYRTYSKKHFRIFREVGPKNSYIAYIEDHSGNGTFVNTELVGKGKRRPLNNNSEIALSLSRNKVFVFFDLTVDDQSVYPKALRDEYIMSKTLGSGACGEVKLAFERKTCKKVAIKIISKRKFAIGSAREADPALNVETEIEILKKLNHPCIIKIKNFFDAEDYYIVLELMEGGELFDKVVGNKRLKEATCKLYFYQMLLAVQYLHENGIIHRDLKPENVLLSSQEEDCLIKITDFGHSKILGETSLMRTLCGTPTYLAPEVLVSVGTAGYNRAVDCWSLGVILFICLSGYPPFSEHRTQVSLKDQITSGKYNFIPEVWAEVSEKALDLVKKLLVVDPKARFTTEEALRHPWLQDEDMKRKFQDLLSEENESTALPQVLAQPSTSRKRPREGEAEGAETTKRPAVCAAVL
# Mu-type opioid receptor (Homo sapiens), sequence (P35372 whole entry): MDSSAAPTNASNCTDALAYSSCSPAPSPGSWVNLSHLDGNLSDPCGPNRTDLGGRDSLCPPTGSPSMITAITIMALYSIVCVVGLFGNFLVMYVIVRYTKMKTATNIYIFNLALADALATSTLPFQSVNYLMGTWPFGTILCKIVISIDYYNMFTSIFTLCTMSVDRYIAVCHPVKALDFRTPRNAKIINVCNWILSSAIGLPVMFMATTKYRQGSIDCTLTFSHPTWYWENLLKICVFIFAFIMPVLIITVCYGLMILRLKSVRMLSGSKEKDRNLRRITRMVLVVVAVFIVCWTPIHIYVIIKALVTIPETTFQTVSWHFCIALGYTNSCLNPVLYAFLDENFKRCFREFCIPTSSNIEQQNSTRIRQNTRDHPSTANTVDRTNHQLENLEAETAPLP
smiles,measurement,setting,value
Cn1c(CNc2cccc(C(=O)NCc3ccccc3C(F)(F)F)c2)nnc1-c1ccncc1,Activity,[1],47%
same,inhibition,[2],Active
same,Activity,[3],93%
same,Activity,[4],10%
same,Activity,[5],86%
same,inhibition,[6],Active
same,inhibition,[7],69%
same,Activity,[8],113%
same,Activity,[9],96%
same,Activity,[10],101%
same,inhibition,[11],Active
same,inhibition,[12],Dose-Dependent Effect
same,Activity,[13],94%
same,inhibition,[14],inactive
same,inhibition,[15],Active
same,inhibition,[16],inactive
same,Activity,[17],103%
same,"Met-Enk (600 nM) response, % of initial",[18],94%
same,Activity,Homo sapiens,79%
same,Activity,[19],79%
same,inhibition,[20],< 20%
same,Activity,[21],96%
same,inhibition,[22],Active
same,inhibition,[23],Active
